Assay results from ChEMBL document CHEMBL1136108, “Benzoxazinones as PPARgamma agonists. part 1: SAR of three aromatic regions” (Bioorg Med Chem Lett, 2003).

Tests used:
[1] = target: T1, Peroxisome proliferator-activated receptor gamma (Homo sapiens) (UniProt P37231); experiment: Agonist activity determined in peroxisome proliferator activated receptor gamma using PPAR gamma-Gal4 Luciferase cotransfection assay; assay type: functional
T1 sequence (whole entry): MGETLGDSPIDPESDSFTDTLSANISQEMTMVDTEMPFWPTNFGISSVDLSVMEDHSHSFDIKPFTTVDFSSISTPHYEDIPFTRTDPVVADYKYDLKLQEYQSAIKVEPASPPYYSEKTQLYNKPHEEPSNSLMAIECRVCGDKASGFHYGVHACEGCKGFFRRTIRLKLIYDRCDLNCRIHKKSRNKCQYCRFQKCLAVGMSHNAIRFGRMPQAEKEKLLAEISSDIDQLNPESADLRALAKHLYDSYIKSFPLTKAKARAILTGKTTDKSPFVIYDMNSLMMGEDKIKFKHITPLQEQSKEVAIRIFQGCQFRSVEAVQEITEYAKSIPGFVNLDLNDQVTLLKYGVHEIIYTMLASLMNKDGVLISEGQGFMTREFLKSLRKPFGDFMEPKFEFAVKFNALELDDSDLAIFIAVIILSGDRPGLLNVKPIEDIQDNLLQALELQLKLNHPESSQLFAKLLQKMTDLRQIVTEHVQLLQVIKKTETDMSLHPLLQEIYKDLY
Summary of the method: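 HEK293 cells grown in DMEM/F-12 with 10% FBS and glutamine, co-transfected (DMRIE-C) with PPARg-Gal4 receptor and Gal4-luciferase reporter DNA. Next day, medium switched to 5% charcoal-treated FBS; after 6 h cells seeded and incubated overnight at 37°C. Compound exposure 24 h at 37°C, 5% CO2; luciferase read by Steady-Glo. Values are the mean of two experiments.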

[2] = target: T1, Peroxisome proliferator-activated receptor gamma (Homo sapiens); experiment: Functional potency was determined in pooled human preadipocytes by measurement of PPARg aP2 gene induction; assay type: cell-based
Summary of the method: (§1)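 Pooled human preadipocytes treated with compound. Induction of the aP2 gene was quantified by a branched DNA technique. EC50 values are the mean of two experiments.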

[3] = target: T1, Peroxisome proliferator-activated receptor gamma (Homo sapiens); experiment: PPAR gamma mediated aP2 gene induction in pooled human preadipocytes; assay type: functional, cell-based; summary of the method: as §1
[4] = Half life period in human hepatic S9 fraction was determined; assay type: ADME, subcellular; conditions: liver S9 fraction
[5] = Half life period in human liver microsome was determined; assay type: ADME; conditions: liver microsomes
Rattus norvegicus [6] = experiment: Oral bioavailability after administration (30 mg/kg) in rat; good; assay type: ADME, organism-based; conditions: in vivo
[7] = Half life period after administration (30 mg/kg) in rat; assay type: ADME, organism-based; conditions: in vivo
Rattus norvegicus [8] = experiment: Area under curve (AUC0-24 h) after administration (30 mg/kg) in rat; assay type: ADME, organism-based; parameters: dose 30 mg/kg, time < 24 hr; conditions: in vivo
Mus musculus = experiment: Decrease in plasma glucose in db/db mice after 5 days of 30 mg/kg oral administration; assay type: functional

| Structure (SMILES) | Activity [1] [µM] | Activity [2] [µM] | further results |
| --- | --- | --- | --- |
| CC(=O)c1ccc2c(c1)OC(CCOc1ccccc1CC(=O)O)C(=O)N2Cc1ccc(Cl)cc1 (stereo not drawn) | 1.8 | 6.2 | – |
| O=C(O)Cc1cccc(OCCC2Oc3ccccc3N(Cc3ccc(Cl)cc3)C2=O)c1 (stereo not drawn) | > 5 | > 10 | – |
| O=C(O)Cc1ccc(OCCC2Oc3ccccc3N(Cc3cccc(Cl)c3)C2=O)cc1 (stereo not drawn) | – | – | Fold induction [3]: 3.2 |
| O=C(O)Cc1ccccc1OCCC1Oc2ccccc2N(CCc2ccc(Cl)c(Cl)c2)C1=O (stereo not drawn) | > 5 | > 10 | – |
| O=C(O)Cc1ccccc1OCCC1Oc2ccccc2N(Cc2cccc(Cl)c2)C1=O (stereo not drawn) | 1.9 | 2.4 | Fold induction [3]: 6.2 |
| COc1ccc(CN2C(=O)C(CCOc3ccccc3CC(=O)O)Oc3ccccc32)cc1 (stereo not drawn) | 0.52 | 5.4 | – |
| O=C(O)Cc1ccccc1OCCC1CN(Cc2ccc(Cl)c(Cl)c2)c2ccccc2O1 (stereo not drawn) | > 5 | > 10 | – |
| O=C(O)Cc1ccccc1OCCC1Oc2ccccc2N(c2ccc(Cl)c(Cl)c2)C1=O (stereo not drawn) | 0.57 | 5.9 | – |
| CN(CCOc1ccc(CC2SC(=O)NC2=O)cc1)c1ccccn1 (stereo not drawn) | – | 0.12 | – |
| Cc1ccc2c(c1)OC(CCOc1ccccc1CC(=O)O)C(=O)N2Cc1ccc(Cl)cc1 (stereo not drawn) | 2.1 | 4.2 | – |
| O=C(O)Cc1ccccc1OCCC1Oc2ccccc2N(Cc2ccc(C(F)(F)F)cc2)C1=O (stereo not drawn) | 0.5 | 0.51 | – |
| O=C(O)Cc1ccccc1OCCC1Oc2cc(F)ccc2N(Cc2ccc(Cl)cc2)C1=O (stereo not drawn) | > 5 | > 10 | – |
| O=C(O)CCc1ccc(OCCC2Oc3ccccc3N(Cc3cccc(Cl)c3)C2=O)cc1 (stereo not drawn) | – | – | Fold induction [3]: 3.6 |
| O=C(O)Cc1ccccc1OCCC1Oc2ccccc2N(Cc2ccc(F)cc2)C1=O (stereo not drawn) | 1.1 | 3.2 | – |
| O=C(O)Cc1ccccc1OCCC1Oc2ccccc2N(Cc2ccc(Cl)cc2)C1=O (stereo not drawn) | 1.3 | 2.1 | half-life [4]: > 0.833 h; half-life [5]: > 0.833 h; F (Rattus norvegicus [6]): Active; half-life [7]: 20 h; AUC (Rattus norvegicus [8]): 308 µM·h; Glucose level (Mus musculus): 27% |
| O=C(O)Cc1ccccc1OCCC1Oc2ccc(C(=O)O)cc2N(Cc2ccc(Cl)cc2)C1=O (stereo not drawn) | > 5 | > 10 | – |
| O=C(O)CCc1cccc(OCCC2Oc3ccccc3N(Cc3cccc(Cl)c3)C2=O)c1 (stereo not drawn) | – | – | Fold induction [3]: 5.6 |
| O=C(O)Cc1ccccc1OCCC1Oc2ccccc2N(Cc2ccc(F)c(F)c2)C1=O (stereo not drawn) | 0.59 | 1.3 | – |
| O=C(O)Cc1cccc(OCCC2Oc3ccccc3N(Cc3cccc(Cl)c3)C2=O)c1 (stereo not drawn) | > 5 | > 10 | Fold induction [3]: 5.5 |
| O=C(O)CCc1ccccc1OCCC1Oc2ccccc2N(Cc2ccc(Cl)cc2)C1=O (stereo not drawn) | > 5 | > 10 | – |
| O=C(O)Cc1ccccc1OCCC1Oc2cc3ccccc3cc2N(Cc2ccc(Cl)cc2)C1=O (stereo not drawn) | > 5 | > 10 | – |
| Cc1ccc(CN2C(=O)C(CCOc3ccccc3CC(=O)O)Oc3ccccc32)cc1 (stereo not drawn) | 2 | 5 | – |
| O=C(O)Cc1ccccc1OCCC1Oc2ccccc2N(Cc2ccc(Cl)c(Cl)c2)C1=O (stereo not drawn) | 0.96 | 2.6 | – |
| O=C(O)Cc1ccccc1OCCC1Oc2ccccc2N(Cc2ccccc2)C1=O (stereo not drawn) | > 5 | 4.6 | – |
| COc1ccc2c(c1)N(Cc1ccc(Cl)cc1)C(=O)C(CCOc1ccccc1CC(=O)O)O2 (stereo not drawn) | 1.8 | 6 | – |
| O=C(O)c1ccccc1OCCC1Oc2ccccc2N(Cc2ccc(Cl)cc2)C1=O (stereo not drawn) | > 5 | > 10 | – |
| O=C(O)Cc1ccccc1OCCC1Oc2ccccc2N(Cc2ccc3c(c2)OCO3)C1=O (stereo not drawn) | 1.1 | 4.4 | – |
